≈ marks a conversion by molar mass, not a printed value. Calls of active or inactive are those of the source.
Tests used:
Bacteroides fragilis [1] = assay: Antimicrobial activity against Bacteroides fragilis ATCC 23745 infected BALB/c mouse mixed infection abscesses model co-infected with Enterobacter cloacae isolate 22491 assessed as reduction in bacterial load per abscess at 384 mg/kg/day administered every 8 hrs; assay type: functional
How it was run: (§1)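 Female BALB/c mice (12-18 wk) injected s.c. on both flanks with 10^7 CFU each of B. fragilis and E. cloacae plus 4 mg autoclaved cecal contents. CZX was given s.c. from 30 min before inoculation for 24 h, two mice per group. Abscesses were homogenized in PBS and plated in duplicate: E. cloacae on EM agar (aerobic, 24 h), B. fragilis on WC agar with gentamicin (anaerobic, 48 h). Result is mean log10 CFU/abscess of four abscesses ± SEM versus untreated; threshold 1.7 log10.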

Enterobacter cloacae [2] = assay: Antimicrobial activity against Enterobacter cloacae isolate 22491 infected BALB/c mouse mixed infection abscesses model co-infected with Bacteroides fragilis ATCC 23745 assessed as increase in resistant bacterial count per abscess at 96 mg/kg/day administered every 4 hrs; assay type: functional
How it was run: (§2)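 Mixed subcutaneous flank abscesses in female SPF BALB/c mice (10^7 CFU of each strain plus 4 mg autoclaved cecal contents). Drug given subcutaneously, starting 30 min before inoculation, for 24 h. Abscesses homogenized in PBS. Resistant E. cloacae counted on WC agar with 16x MIC (48 h aerobic, 37°C) and total counts on drug-free EM agar. Groups of two mice.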

Enterobacter cloacae [3] = assay: Antimicrobial activity against Enterobacter cloacae isolate 22491 infected BALB/c mouse mixed infection abscesses model co-infected with Bacteroides fragilis ATCC 23745 assessed as reduction in bacterial load per abscess at 1536 mg/kg/day administered every 8 hrs; assay type: functional; how it was run: as §1
[4] = Ratio of fAUC to MIC in Enterobacter cloacae isolate 22491 infected BALB/c mouse mixed infection abscesses model co-infected with Bacteroides fragilis ATCC 23745; assay type: functional
Mus musculus [5] = assay: Unbound Cmax (fCmax) in Bacteroides fragilis ATCC 23745 and Enterobacter cloacae isolate 22491-infected BALB/c mouse mixed infection abscesses model at 100 mg/kg administered as 36 doses every 2 hrs; assay type: ADME, organism-based; set-up: dose 100 mg/kg; conditions: in vivo
How it was run: (§3)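 Infected mice received 36 doses of 100 mg/kg CZX q2h. Serum CZX measured in duplicate by agar diffusion bioassay against E. coli strain 62. One-compartment open model; unbound values assume 13% protein binding in mouse serum.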

Enterobacter cloacae [6] = assay: Antimicrobial activity against Enterobacter cloacae isolate 22491 infected BALB/c mouse mixed infection abscesses model co-infected with Bacteroides fragilis ATCC 23745 assessed as increase in resistant bacterial count per abscess at 96 mg/kg/day administered every 2 hrs; assay type: functional; how it was run: as §2
Mus musculus [7] = assay: Unbound Cmax (fCmax) in Bacteroides fragilis ATCC 23745 and Enterobacter cloacae isolate 22491-infected BALB/c mouse mixed infection abscesses model at 100 mg/kg administered as single dose; assay type: ADME, organism-based; set-up: dose 100 mg/kg; conditions: in vivo
How it was run: (§4)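 Single s.c. dose of 100 mg/kg CZX in groups of three infected mice, 4 days after inoculation. Orbital blood taken at 10-360 min. Serum CZX measured in duplicate by agar diffusion bioassay against E. coli strain 62. One-compartment open model; unbound values assume 13% serum protein binding.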

Enterobacter cloacae [8] = assay: Antimicrobial activity against Enterobacter cloacae isolate 22491 infected BALB/c mouse mixed infection abscesses model co-infected with Bacteroides fragilis ATCC 23745 assessed as bacterial killing at 24 mg/kg/day administered every 4 hrs; assay type: functional, organism-based; how it was run: as §1
Bacteroides fragilis [9] = assay: Antimicrobial activity against Bacteroides fragilis ATCC 23745 infected BALB/c mouse mixed infection abscesses model co-infected with Enterobacter cloacae isolate 22491 assessed as bacterial killing at 24 mg/kg/day administered every 4 hrs; assay type: functional, organism-based; how it was run: as §1
Bacteroides fragilis [10] = assay: Antimicrobial activity against Bacteroides fragilis ATCC 23745 infected BALB/c mouse mixed infection abscesses model co-infected with Enterobacter cloacae isolate 22491 assessed as inhibition of emergence of resistance mutation; assay type: functional, organism-based
How it was run: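 Female SPF BALB/c mice (12–18 weeks, 20–25 g) injected subcutaneously on both flanks with 10^7 CFU B. fragilis, 10^7 CFU E. cloacae and 4 mg ACC. Drug given subcutaneously at 6–1,536 mg/kg/day, q2h–q8h, beginning 30 min before inoculation, for 24 h. B. fragilis mutants counted on WC agar with 16x MIC plus 100 mg/liter gentamicin, 72 h anaerobic, 37°C.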

Enterobacter cloacae [11] = assay: Antimicrobial activity against Enterobacter cloacae isolate 22491 infected BALB/c mouse mixed infection abscesses model co-infected with Bacteroides fragilis ATCC 23745 assessed as increase in resistant bacterial count per abscess at 24 mg/kg/day administered every 2 hrs; assay type: functional; how it was run: as §2
Enterobacter cloacae [12] = assay: Antimicrobial activity against Enterobacter cloacae isolate 22491 infected BALB/c mouse mixed infection abscesses model co-infected with Bacteroides fragilis ATCC 23745 assessed as reduction in bacterial load per abscess at 384 mg/kg/day administered every 8 hrs; assay type: functional; how it was run: as §1
Bacteroides fragilis [13] = assay: Antimicrobial activity against Bacteroides fragilis ATCC 23745 infected BALB/c mouse mixed infection abscesses model co-infected with Enterobacter cloacae isolate 22491 assessed as bacterial killing at 96 mg/kg/day administered every 4 hrs; assay type: functional, organism-based; how it was run: as §1
Enterobacter cloacae [14] = assay: Antimicrobial activity against Enterobacter cloacae isolate 22491; assay type: functional
Enterobacter cloacae [15] = assay: Antimicrobial activity against Enterobacter cloacae isolate 22491 infected BALB/c mouse mixed infection abscesses model co-infected with Bacteroides fragilis ATCC 23745 assessed as increase in resistant bacterial count per abscess at 24 mg/kg/day administered every 4 hrs; assay type: functional; how it was run: as §2
Enterobacter cloacae [16] = assay: Antimicrobial activity against Enterobacter cloacae isolate 22491 infected BALB/c mouse mixed infection abscesses model co-infected with Bacteroides fragilis ATCC 23745 assessed as increase in resistant bacterial count per abscess at 6 mg/kg/day administered every 4 hrs; assay type: functional; how it was run: as §2
Enterobacter cloacae [17] = assay: Antimicrobial activity against Enterobacter cloacae isolate 22491 infected BALB/c mouse mixed infection abscesses model co-infected with Bacteroides fragilis ATCC 23745 assessed as bacterial killing at 96 mg/kg/day administered every 4 hrs; assay type: functional, organism-based; how it was run: as §1
Enterobacter cloacae [18] = assay: Antimicrobial activity against Enterobacter cloacae isolate 22491 infected BALB/c mouse mixed infection abscesses model co-infected with Bacteroides fragilis ATCC 23745 assessed as increase in resistant bacterial count per abscess at 6 mg/kg/day administered every 2 hrs; assay type: functional; how it was run: as §2
Enterobacter cloacae [19] = assay: Antimicrobial activity against Enterobacter cloacae isolate 22491 infected BALB/c mouse mixed infection abscesses model co-infected with Bacteroides fragilis ATCC 23745 assessed as bacterial killing at 6 mg/kg/day administered every 2 hrs; assay type: functional, organism-based; how it was run: as §1
[20] = fT>MIC in Enterobacter cloacae isolate 22491-infected BALB/c mouse at 100 mg/kg; assay type: functional
Bacteroides fragilis [21] = assay: Antimicrobial activity against Bacteroides fragilis ATCC 23745; assay type: functional
Enterobacter cloacae [22] = assay: Antimicrobial activity against Enterobacter cloacae isolate 22491 assessed as mutation prevention concentration; assay type: functional
How it was run: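 Overnight culture concentrated to 10^10 CFU/ml by centrifugation. 1 ml spread over five agar plates containing drug, first at twofold dilutions, then at linear increments. Plates read after 18 h at 37°C. MPC taken as the lowest concentration giving no colonies from 10^10 bacteria. Colonies from the highest concentration were subcultured drug-free to check mutant stability.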

Bacteroides fragilis [23] = assay: Antimicrobial activity against Bacteroides fragilis ATCC 23745 infected BALB/c mouse mixed infection abscesses model co-infected with Enterobacter cloacae isolate 22491 assessed as reduction in bacterial load per abscess at 1536 mg/kg/day administered every 8 hrs; assay type: functional; how it was run: as §1
Bacteroides fragilis [24] = assay: Antimicrobial activity against Bacteroides fragilis ATCC 23745 infected BALB/c mouse mixed infection abscesses model co-infected with Enterobacter cloacae isolate 22491 assessed as bacterial killing at 6 mg/kg/day administered every 2 hrs; assay type: functional, organism-based; how it was run: as §1
[25] = Half life in Bacteroides fragilis ATCC 23745 and Enterobacter cloacae isolate 22491-infected BALB/c mouse mixed infection abscesses model at 100 mg/kg administered as 36 doses every 2 hrs; assay type: ADME, organism-based; set-up: dose 100 mg/kg; conditions: in vivo; how it was run: as §3
[26] = Half life in Bacteroides fragilis ATCC 23745 and Enterobacter cloacae isolate 22491-infected BALB/c mouse mixed infection abscesses model at 100 mg/kg administered as single dose; assay type: ADME, organism-based; set-up: dose 100 mg/kg; conditions: in vivo; how it was run: as §4

Question: Which log10cfu (Bacteroides fragilis [1]) does the source give for CO/N=C(\C(=O)N[C@@H]1C(=O)N2C(C(=O)O)=CCS[C@H]12)c1csc(N)n1 [CEFTIZOXIME] here?
Answer: >=5

Question: And the log10cfu (Enterobacter cloacae [2])?
Answer: 2

Question: And the log10cfu (Enterobacter cloacae [3])?
Answer: >=5

Question: And the Ratio [4]?
Answer: 1000

Question: What about the Cmax_unbound (Mus musculus [5]) of the same compound?
Answer: 600 ng/mL

Question: What about the log10cfu (Enterobacter cloacae [6]) of the same compound?
Answer: 3.8

Question: What about the Cmax_unbound (Mus musculus [7]) of the same compound?
Answer: 600 ng/mL

Question: What about the Activity (Enterobacter cloacae [8]) of the same compound?
Answer: inactive

Question: What about the Activity (Bacteroides fragilis [9]) of the same compound?
Answer: inactive

Question: And the Activity (Bacteroides fragilis [10])?
Answer: Active

Question: What about the log10cfu (Enterobacter cloacae [11]) of the same compound?
Answer: 3.8

Question: And the log10cfu (Enterobacter cloacae [12])?
Answer: >=5

Question: And the Activity (Bacteroides fragilis [13])?
Answer: inactive

Question: And the MIC (Enterobacter cloacae [14])?
Answer: 0.25 µg/mL (≈ 0.652 µM)

Question: And the MIC99 (Enterobacter cloacae [14])?
Answer: 0.125 µg/mL (≈ 0.326 µM)

Question: What about the log10cfu (Enterobacter cloacae [15]) of the same compound?
Answer: 2

Question: And the log10cfu (Enterobacter cloacae [16])?
Answer: 2

Question: What about the Activity (Enterobacter cloacae [17]) of the same compound?
Answer: inactive

Question: And the log10cfu (Enterobacter cloacae [18])?
Answer: 3.8

Question: What about the Activity (Enterobacter cloacae [19]) of the same compound?
Answer: inactive

Question: What about the “T>MIC” value [20] of the same compound?
Answer: 9%

Question: What about the MIC (Bacteroides fragilis [21]) of the same compound?
Answer: 1 µg/mL (≈ 2.61 µM)

Question: What about the MPC (Enterobacter cloacae [22]) of the same compound?
Answer: 384 µg/mL

Question: And the log10cfu (Bacteroides fragilis [23])?
Answer: >=5

Question: What about the Activity (Bacteroides fragilis [24]) of the same compound?
Answer: inactive

Question: What about the half-life [25] of the same compound?
Answer: 13.2 min

Question: What about the half-life [26] of the same compound?
Answer: 13.8 min

From ChEMBL document CHEMBL1153833, “Effect of dosing and dosing frequency on the efficacy of ceftizoxime and the emergence of ceftizoxime resistance during the early development of murine abscesses caused by Bacteroides fragilis and Enterobacter cloacae mixed infection” (Antimicrob Agents Chemother, 2007)
